Measurements published in ChEMBL document CHEMBL1142063, “Synthesis of omeprazole analogues and evaluation of these as potential inhibitors of the multidrug efflux pump NorA of Staphylococcus aureus” (2007).
Active and inactive are the calls of the source. The calls are words filed in the database; no cut-off is given here.

What was measured:
Staphylococcus aureus [1] = test: Antibacterial activity against Staphylococcus aureus SA1199B overexpressing NorA at 5 ug by disk diffusion method; format: functional; conditions: read-out: IZ
In short: (§1)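 Agar diffusion on Mueller-Hinton agar (adjusted to 20 μg/ml Ca²⁺ and 10 μg/ml Mg²⁺), used plain or with the efflux inhibitor incorporated at the stated concentration. Disks were 5 μg for the fluoroquinolones and 30 μg for chloramphenicol. Plates were incubated overnight at 37°C, and inhibition zone diameters were measured. Values are means of at least three independent experiments.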

Staphylococcus aureus [2] = test: Increase in 16 ug/ml Norfloxacin accumulation in Staphylococcus aureus SA1199B mutant overexpressing NorA measured per mg of cell protein at 128 ug/ml after 5 mins; format: functional, organism-based
In short: (§2)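 SA-1199B was grown to mid-exponential phase in MH broth (4–5 h, 37°C, shaken), then washed and resuspended in 50 mM sodium phosphate, pH 7.0. Cells got norfloxacin at one-quarter MIC, alone or with inhibitor at 128 μg/ml. At 5–20 min, cells were spun through silicone-paraffin oil into orthophosphoric acid. Norfloxacin was measured by HPLC fluorescence (ex 240/[…]) as ng/mg BCA protein. Means of triplicate experiments.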

Staphylococcus aureus [3] = test: Increase in 2 ug/ml Norfloxacin antibacterial activity against wild type Staphylococcus aureus SA1199 at 128 ug/ml by checker board method; format: functional
Staphylococcus aureus [4] = test: Increase in 16 ug/ml Norfloxacin accumulation in Staphylococcus aureus SA1199B mutant overexpressing NorA measured per milligram of cell protein at 128 ug/ml after 20 mins; format: functional, organism-based; in short: as §2
Staphylococcus aureus [5] = test: Increase in 5 ug ciprofloxacin antibacterial activity against Staphylococcus aureus SA1199B mutant overexpressing NorA at 128 ug/ml by disk diffusion method; format: functional; in short: as §1
Staphylococcus aureus [6] = test: Increase in 5 ug moxifloxacin antibacterial activity against Staphylococcus aureus SA1199B mutant overexpressing NorA at 128 ug/ml by disk diffusion method; format: functional; in short: as §1
Staphylococcus aureus [7] = test: Increase in 64 ug/ml Norfloxacin antibacterial activity against Staphylococcus aureus SA1199B mutant overexpressing NorA at 128 ug/ml by checker board method; format: functional
Staphylococcus aureus [8] = test: Increase in 5 ug Norfloxacin antibacterial activity against Staphylococcus aureus SA1199B mutant overexpressing NorA at 128 ug/ml by disk diffusion method; format: functional; in short: as §1
Staphylococcus aureus [9] = test: Increase in 16 ug/ml Norfloxacin accumulation in Staphylococcus aureus SA1199B mutant overexpressing NorA at 128 ug/ml after 20 mins; format: functional; in short: as §2
Staphylococcus aureus [10] = test: Increase in 16 ug/ml Norfloxacin accumulation in wild type Staphylococcus aureus SA1199 at 128 ug/ml after 20 mins; format: functional
In short: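 Mid-exponential SA-1199 cells were washed and resuspended in 50 mM sodium phosphate, pH 7.0. They were exposed at time zero to norfloxacin at one-quarter MIC, alone or with EPI at 128 μg/ml. At 5–20 min, cells were spun through silicone-paraffin oil into orthophosphoric acid. Lysate norfloxacin was measured by C18 HPLC with fluorescence detection (ex 240, em 280 nm) and normalized to BCA protein (ng/mg). Triplicate experiments, mean reported.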

Staphylococcus aureus [11] = test: Increase in 16 ug/ml Norfloxacin antibacterial activity against Staphylococcus aureus SA1199B mutant overexpressing NorA at 128 ug/ml after 24 hrs by time-kill curve method; format: functional, organism-based
In short: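 Log-phase SA-1199B inoculum at 10⁶ CFU/ml in MH broth with norfloxacin 16 μg/ml plus inhibitor 128 μg/ml, 37°C. Viable counts were taken by dilution plating in triplicate on MH agar at 0, 2, 4, 8 and 24 h. Results are expressed as log percentage survival, means of three experiments. Sensitivity limit was 1 log₁₀ CFU/ml.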

Staphylococcus aureus [12] = test: Increase in 5 ug levofloxacin antibacterial activity against Staphylococcus aureus SA1199B mutant overexpressing NorA at 128 ug/ml by disk diffusion method; format: functional; in short: as §1
Staphylococcus aureus [13] = test: Antibacterial activity against Staphylococcus aureus; format: functional
In short: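 Tube broth dilution MIC against SA-1199 and NorA-overproducing SA-1199B in Mueller-Hinton broth with 20 μg/ml Ca²⁺ and 10 μg/ml Mg²⁺. Inoculum was a 4–5 h 37°C culture diluted 1/10 (≈10⁶ CFU/ml). Compound range was 512 to 1 μg/ml, dissolved in DMSO (final ≤4%).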

Staphylococcus aureus [14] = test: Increase in 5 ug sparfloxacin antibacterial activity against Staphylococcus aureus SA1199B mutant overexpressing NorA at 128 ug/ml by disk diffusion method; format: functional; in short: as §1
Staphylococcus aureus [15] = test: Increase in 30 ug chloramphenicol antibacterial activity against Staphylococcus aureus SA1199B mutant overexpressing NorA at 128 ug/ml by disk diffusion method; format: functional; in short: as §1
Staphylococcus aureus [16] = test: Increase in 5 ug ofloxacin antibacterial activity against Staphylococcus aureus SA1199B mutant overexpressing NorA at 128 ug/ml by disk diffusion method; format: functional; in short: as §1
Staphylococcus aureus [17] = test: Antibacterial activity against Staphylococcus aureus SA1199 at 5 ug by disk diffusion method; conditions: read-out: IZ

CC1COc2c(N3CCN(C)CC3)c(F)cc3c(=O)c(C(=O)O)cn1c23 (centres undefined) [OFLOXACIN]
zone of inhibition at 5 µg/disc (Staphylococcus aureus [1]): 27 mm

COc1ccc2[nH]c([S+]([O-])Cc3nc4cc(Cl)ccc4n4cccc34)nc2c1 (centres undefined)
Drug uptake (Staphylococcus aureus [2]): 270 ng/mg | MIC (Staphylococcus aureus [3]): 1 µg/mL | Drug uptake (Staphylococcus aureus [4]): 400 ng/mg | inhibition zone (IZ) (Staphylococcus aureus [5]): 25 mm | inhibition zone (IZ) (Staphylococcus aureus [6]): 28 mm | MIC (Staphylococcus aureus [7]): 4 µg/mL | inhibition zone (IZ) (Staphylococcus aureus [8]): 18 mm | Activity (Staphylococcus aureus [9]): 40% | Activity (Staphylococcus aureus [10]): 10% | Activity (Staphylococcus aureus [11]): Active | inhibition zone (IZ) (Staphylococcus aureus [12]): 27 mm | MIC (Staphylococcus aureus [13]): > 512 µg/mL | inhibition zone (IZ) (Staphylococcus aureus [14]): 28 mm | inhibition zone (IZ) (Staphylococcus aureus [15]): 27 mm | inhibition zone (IZ) (Staphylococcus aureus [16]): 26 mm

CCn1cc(C(=O)O)c(=O)c2cc(F)c(N3CCNCC3)cc21 [NORFLOXACIN]
zone of inhibition at 5 µg/disc (Staphylococcus aureus [1]): 27 mm

C[C@H]1COc2c(N3CCN(C)CC3)c(F)cc3c(=O)c(C(=O)O)cn1c23 [LEVOFLOXACIN]
zone of inhibition at 5 µg/disc (Staphylococcus aureus [17]): 30 mm

COc1c(N2C[C@@H]3CCCN[C@@H]3C2)c(F)cc2c(=O)c(C(=O)O)cn(C3CC3)c12 [MOXIFLOXACIN]
zone of inhibition at 5 µg/disc (Staphylococcus aureus [1]): 27 mm
